Drawing on ChEMBL document CHEMBL2434864, “Synthesis and biological evaluation of phenyl substituted polyoxygenated xanthone derivatives as anti-hepatoma agents” (Eur J Med Chem, 2013), this text covers IC50, inhibition of growth and Activity for 30 compounds.

A word on the pIC50: it is −log10 of the IC50, conventionally taken in molar units. The low end stands for a high IC50, the high end for a low IC50.

pIC50: −log10 of the molar value. A value given as a limit tells only on which side of the number the result lay.

Test [1] has as its system HepG2. The test can be described thus: Cytotoxicity against human HepG2 cells after 48 hrs by CCK-8 assay. The following applies: HepG2, 48 h. The test is classed as functional, cell-based. An outline of the steps:
(§1)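 Cells grown at 37 °C, 5% CO2 in medium with 10% FBS and penicillin/streptomycin: HepG-2 in MEM; QGY-7703, SMMC-7721 and QSG-7701 in 1640 medium. Seeded at 2×10^5 cells/well for 24 h, then exposed to varying compound concentrations or 1% DMSO vehicle for 48 h. CCK-8 added for 3 h more, absorbance read at 450 nm.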
For orientation: Formazan colour is commonly taken as a measure of viable cells.

A short description of test [2]: Growth inhibition of human QGY7703 cells at 10 uM after 48 hrs by CCK-8 assay relative to control. As to conditions: QGY-7703, 48 h, read-out: GI. The test is classed as functional. An outline of the steps:
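QGY-7703 cells were kept in 1640 medium with 10% FBS and penicillin/streptomycin at 37 °C, 5% CO2, then seeded at 2×10^5 cells/well for 24 h. They were treated once at 10 μM for 48 h, followed by CCK-8 for 3 h and A450. Values are percentage inhibition relative to untreated control cells.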

The nature of test [3]: Cytotoxicity against human QSG7701 cells after 48 hrs by CCK-8 assay. As to conditions: QSG7701, 48 h. Type of test: cell-based. An outline of the steps:
as §1

The test system of test [4] is SMMC-7721. Description: Cytotoxicity against human SMMC7721 cells after 48 hrs by CCK-8 assay. As to conditions: SMMC-7721, 48 h. The test is classed as functional, cell-based. The method, boiled down:
as §1

Test [5] in a line: Cytotoxicity against human QGY7703 cells after 48 hrs by CCK-8 assay. The test is classed as functional, cell-based. The following applies: QGY-7703, 48 h. The method, boiled down: as §1
Test [6] relates to QGY-7703. The test can be described thus: Induction of apoptosis in human QGY7703 cells assessed as late apoptotic cells at 30 uM after 48 hrs by Annexin V-FITC/propidium iodide staining-based flow cytometric analysis (reference value: 4.25%). Type of test: functional. The method, boiled down:
(§2)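 QGY-7703 cells were seeded at 5×10^5 cells/mL for 24 h, then given 3.75, 7.5, 15 or 30 μM, or DMSO control, for 48 h. Floating and trypsinized adherent cells were pooled, washed twice in cold PBS and resuspended in binding buffer. They were stained with annexin V-FITC/PI for 15 min at room temperature in the dark and analysed by flow cytometry. Mean ± SD of three independent experiments.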
A general note: In flow cytometry, cells or beads pass a laser one at a time.

The subject of test [7] is QGY-7703. The test can be described thus: Induction of apoptosis in human QGY7703 cells assessed as early apoptotic cells at 7.5 uM after 48 hrs by Annexin V-FITC/propidium iodide staining-based flow cytometric analysis (reference value: 2.63%). The test is classed as functional. An outline of the steps:
as §2

The subject of test [8] is QGY-7703. The test can be described thus: Induction of apoptosis in human QGY7703 cells assessed as late apoptotic cells at 3.75 uM after 48 hrs by Annexin V-FITC/propidium iodide staining-based flow cytometric analysis (reference value: 4.25%). Type of test: functional. An outline of the steps:
as §2

Test [9] relates to QGY-7703. The test can be described thus: Induction of apoptosis in human QGY7703 cells assessed as late apoptotic cells at 7.5 uM after 48 hrs by Annexin V-FITC/propidium iodide staining-based flow cytometric analysis (reference value: 4.25%). Type of test: functional. The method, boiled down:
as §2

The test system of test [10] is QGY-7703. The test can be described thus: Induction of apoptosis in human QGY7703 cells assessed as early apoptotic cells at 15 uM after 48 hrs by Annexin V-FITC/propidium iodide staining-based flow cytometric analysis (reference value: 2.63%). The test is classed as functional. The method, boiled down: as §2
In test [11] the test system is QGY-7703. Description: Induction of apoptosis in human QGY7703 cells assessed as late apoptotic cells at 15 uM after 48 hrs by Annexin V-FITC/propidium iodide staining-based flow cytometric analysis (reference value: 4.25%). Type of test: functional. The method, boiled down: as §2
The subject of test [12] is QGY-7703. Description: Induction of apoptosis in human QGY7703 cells assessed as early apoptotic cells at 30 uM after 48 hrs by Annexin V-FITC/propidium iodide staining-based flow cytometric analysis (reference value: 2.63%). Type of test: functional. The method, boiled down:
as §2

In test [13] the test system is QGY-7703. Description: Induction of apoptosis in human QGY7703 cells assessed as early apoptotic cells at 3.75 uM after 48 hrs by Annexin V-FITC/propidium iodide staining-based flow cytometric analysis (reference value: 2.63%). Type of test: functional. The method, boiled down:
as §2

In the case of `COc1ccc2c(=O)c3c(OC)cc(OC)c(-c4cccc(C)c4)c3oc2c1OC`, the pIC50 in test [1] is 5.30; in [3], less than 4.00; in [4], 4.83; in [5], 4.88. In addition, the inhibition of growth at 10 µM in test [2] amounted to 51.4%.

`COc1ccc2c(=O)c3c(OC)cc(OC)c(-c4ccc(C(F)(F)F)cc4)c3oc2c1OC`: in [2], the inhibition of growth at 10 µM worked out at 5.23%.

Regarding `COc1ccc2c(=O)c3c(OC)cc(OC)c(-c4ccc(C(C)(C)C)cc4)c3oc2c1OC`, the negative-log IC50 (pIC50) was 4.41 in test [1], less than 4.00 in test [3], 4.74 in test [4] and 4.48 in test [5]. In addition, the inhibition of growth at 10 µM in test [2] is 56.3%.

As for `COc1ccc2c(=O)c3c(OC)cc(OC)c(-c4ccc(C(C)=O)cc4)c3oc2c1OC`, the inhibition of growth at 10 µM in test [2] was found to be 13.2%.

`COC(=O)c1ccc(-c2c(OC)cc(OC)c3c(=O)c4ccc(OC)c(OC)c4oc23)cc1`: the inhibition of growth at 10 µM in [2] is -5.48%.

In the case of `COc1ccc2c(=O)c3c(OC)cc(OC)c(-c4ccc(S(C)(=O)=O)cc4)c3oc2c1OC`, the inhibition of growth at 10 µM in [2] is 1.59%.

`COc1ccc2c(=O)c3c(OC)cc(OC)c(-c4ccc(C#N)cc4)c3oc2c1OC`: in test [2], the inhibition of growth at 10 µM is -1.84%.

Consider `COc1ccc2c(=O)c3c(OC)cc(OC)c(-c4cccc(C=O)c4)c3oc2c1OC`, for which the inhibition of growth at 10 µM in test [2] was 13%.

Take `COc1ccc2c(=O)c3c(OC)cc(OC)c(-c4ccccc4F)c3oc2c1OC`: the negative logarithm of the IC50 (pIC50) is 4.31 in [1], 4.68 in [3], 4.57 in test [4] and 4.40 in test [5]. Also, the inhibition of growth at 10 µM in test [2] was determined as 52.4%.

With `COc1ccc2c(=O)c3c(OC)cc(OC)c(-c4cccc(C#N)c4)c3oc2c1OC`, the inhibition of growth at 10 µM in test [2] is -4.17%.

In the case of `COc1cccc(-c2c(OC)cc(OC)c3c(=O)c4ccc(OC)c(OC)c4oc23)c1`, the pIC50 is 4.54 in [1], 4.32 in test [3], 4.98 in test [4] and 4.92 in [5]. Moreover, the inhibition of growth at 10 µM in test [2] was 55.2%.

With `COc1ccc2c(=O)c3c(OC)cc(OC)c(-c4cccc(C(F)(F)F)c4)c3oc2c1OC`, the inhibition of growth at 10 µM in test [2] stood at 30%.

`COc1cc(OC)cc(-c2c(OC)cc(OC)c3c(=O)c4ccc(OC)c(OC)c4oc23)c1`: the pIC50 in test [1] was 4.35; in test [3], 4.48; in test [4], 4.50; in [5] it was 4.50. Also, in test [2], the inhibition of growth at 10 µM turned out to be 58%.

For `COc1ccc2c(=O)c3c(OC)cc(OC)c(-c4cccnc4)c3oc2c1OC`, the inhibition of growth at 10 µM in test [2] worked out at 18%.

`COc1ccc2c(=O)c3c(OC)cc(OC)c(-c4ccccc4OC(F)(F)F)c3oc2c1OC`: in test [2], the inhibition of growth at 10 µM stood at 33%.

`COc1ccc2c(=O)c3c(OC)cc(OC)c(-c4ccc(F)c(F)c4)c3oc2c1OC`: the inhibition of growth at 10 µM in test [2] was found to be 5.85%.

For the compound `COc1ccc2c(=O)c3c(OC)cc(OC)c(-c4cccc(F)c4)c3oc2c1OC`, the inhibition of growth at 10 µM in test [2] was found to be 35.2%.

With `COc1ccc2c(=O)c3c(OC)cc(OC)c(-c4cc(C)ccc4C)c3oc2c1OC`, the negative logarithm of the IC50 (pIC50) in test [1] was 4.54; in test [3] it was 4.04; in test [4], 4.77; in test [5] it was 4.61. Moreover, the inhibition of growth at 10 µM in test [2] is 54.3%.

Regarding `COc1ccc2c(=O)c3c(OC)cc(OC)c(-c4cc(F)ccc4F)c3oc2c1OC`, the inhibition of growth at 10 µM in test [2] is 17.4%.

Turning to `COc1ccc2c(=O)c3c(OC)cc(OC)c(-c4ccc(C)cc4)c3oc2c1OC`, the negative-log IC50 (pIC50) in test [1] is 4.61; in test [3], 4.18; in [4] it was 5.50; in [5] it was 4.85. Moreover, the inhibition of growth at 10 µM in [2] worked out at 68.1%.

On to `COc1ccc2c(=O)c3c(OC)cc(OC)c(-c4ccc(C(C)C)cc4)c3oc2c1OC`, for which the negative logarithm of the IC50 (pIC50) in [1] is 4.49; in test [3], less than 4.00; in test [4], 4.70; in [5] it was 4.58. In addition, the inhibition of growth at 10 µM in test [2] came out at 52.7%.

Take `COc1cc(OC)c2c(=O)c3ccc(OC)c(OC)c3oc2c1`: in test [2], the inhibition of growth at 10 µM was determined as 14.1%.

Turning to `COc1ccc2c(=O)c3c(OC)cc(OC)c(-c4ccccc4)c3oc2c1OC`, the Activity in test [6] worked out at 23.27%; in test [7] it was 8.63%; in [8] it was 4.6%; in test [9], 12.12%; in test [10], 10.58%; in test [11] it was 18.82%. Also, the figures for the Activity in test [12] and in test [13] were 15.81% and 2.61%, respectively. The pIC50 in [1] is 4.72; in [3] it was less than 4.00; in [4], 5.12; in test [5], 5.20. In addition, the inhibition of growth at 10 µM in test [2] stood at 66.5%.

As for `COc1ccc2c(=O)c3c(OC)cc(OC)c(-c4cc(C(F)(F)F)cc(C(F)(F)F)c4)c3oc2c1OC`, in test [2], the inhibition of growth at 10 µM is 14.2%.

On to `COc1ccc2c(=O)c3c(OC)cc(OC)c(-c4ccc(C=O)cc4)c3oc2c1OC`, for which the inhibition of growth at 10 µM in test [2] is 19.7%.

As to `COc1ccc2c(=O)c3c(OC)cc(OC)c(-c4cc(F)cc(F)c4)c3oc2c1OC`, in test [2], the inhibition of growth at 10 µM amounted to 11.2%.

For the compound `COc1ccc2c(=O)c3c(OC)cc(OC)c(-c4ccc(OC(F)(F)F)cc4)c3oc2c1OC`, the inhibition of growth at 10 µM in test [2] turned out to be 0.53%.

On to `COc1ccc2c(=O)c3c(OC)cc(OC)c(-c4ccc(F)cc4)c3oc2c1OC`, for which the inhibition of growth at 10 µM in [2] was 13.9%.

Consider `CCc1ccc(-c2c(OC)cc(OC)c3c(=O)c4ccc(OC)c(OC)c4oc23)cc1`, for which the pIC50 in test [1] was 4.55; in test [3], 4.16; in test [4], 4.79; in test [5], 4.65. In test [2], the inhibition of growth at 10 µM stood at 77.1%.

Take `O=c1[nH]cc(F)c(=O)[nH]1` [FLUOROURACIL]: the pIC50 is 4.90 in test [1], 6.22 in test [3], 4.84 in test [4] and 4.81 in [5].
